Among the data in ChEMBL document CHEMBL2401730, “The macrocyclic peptide natural product CJ-15,208 is orally active and prevents reinstatement of extinguished cocaine-seeking behavior” (J Nat Prod, 2013) are Activity, ED50 and inhibition values, retold here.

Data set [1] relates to Mus musculus. As to the kind of experiment: Antinociceptive activity in C57BL/6J mouse at 1 to 30 mg/kg, po after 120 mins by warm water tail withdrawal assay. The format is functional, organism-based. In short, it runs like this:
(§1)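 Adult male C57BL/6J mice (20-25 g); baseline tail-withdrawal latency in 55 °C water measured, then oral dosing in 1:1:8 ethanol/Tween 80/0.9% saline vehicle. Latency re-measured repeatedly over time, 15 s cut-off. %antinociception = 100×(test−control)/(15−control). ED50 with 95% CI; 7-24 mice/group; repeated-measures ANOVA at 10 min intervals for hour 1 and hour 2.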

Data set [2] has as its system Mus musculus. Put plainly: Antinociceptive activity in po dosed C57BL/6J mouse after 40 mins by warm water tail withdrawal assay. The format is functional. In short, it runs like this: as §1
The test system of data set [3] is Mus musculus. As to the kind of experiment: Prevention of cocaine-induced reinstatement of extinguished cocaine seeking behavior in C57BL/6J mouse at 30 to 60 mg/kg, po qd for 2 days followed by additional cycle of cocaine place conditioning at 30 mins post last dose measured on day 3. The data set is classed as functional, organism-based. In short, it runs like this:
(§2)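 Counterbalanced CPP: four days of saline (30 min confinement), then cocaine 10 mg/kg sc 4 h later in the opposite compartment. Extinction followed over 3 weeks of twice-weekly tests. Oral 1:1:8 vehicle or 30/60 mg/kg given days 28-29, then either forced swim 3 h later or cocaine conditioning 30 min after day-29 dose. Place preference tested day 30 over 30 min; 12-16 mice/group; ANOVA/Tukey HSD.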

For data set [4], the system named is Mus musculus. Put plainly: Neurotoxicity in C57BL/6J mouse assessed as sedative effect at 10 to 60 mg/kg, po after 60 mins by rotarod test. The data set is classed as toxicity, organism-based. Details: dose 10-60 mg/kg, route oral. The note with it: in vivo, 1 h. The method, boiled down: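 Seven habituation trials, with the last used as baseline. Male C57BL/6J mice then received oral vehicle (1:1:8) or 10 or 60 mg/kg; the U50,488 comparator was given 10 mg/kg ip. Accelerating rotorod (0-20 rpm, 180 s maximum) over 60 min. Latency to fall expressed as % change from baseline; 7-8 mice/group; two-way ANOVA.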
(In the rotarod test animals must keep their balance on a rotating rod.)

Data set [5] deals with Mus musculus. Put plainly: Antinociceptive activity in C57BL/6J mouse at 1 to 60 mg/kg, po after 60 mins by warm water tail withdrawal assay. The format is functional, organism-based. The method, boiled down:
as §1

For data set [6], the system named is Mus musculus. As to the kind of experiment: Prevention of stress-induced reinstatement of extinguished cocaine cocaine seeking behavior in C57BL/6J mouse at 30 mg/kg, po qd for 2 days measured 3 hrs post last dose by forced swim test. The format is functional, organism-based. Details: dose 30 mg/kg. In short, it runs like this: as §2
Data set [7] relates to Mus musculus. Put plainly: Antagonist activity at kappa opioid receptor in po dosed C57BL/6J mouse assessed as inhibition of ip dosed U50,488-induced antinociception effect incubated for 3 hrs prior to testing by warm water tail withdrawal assay.
The subject of data set [8] is Mus musculus. Put plainly: Prevention of stress-induced reinstatement of extinguished cocaine seeking behavior in C57BL/6J mouse at 60 mg/kg, po qd for 2 days measured 3 hrs post last dose by forced swim test. The format is functional, organism-based. The arrangement: dose 60 mg/kg. The method, boiled down:
as §2

Data set [9] relates to Mus musculus. Put plainly: Antinociceptive activity in C57BL/6J mouse at 0.3 mg/kg, po after 60 mins by warm water tail withdrawal assay. The data set is classed as functional, organism-based. The arrangement: dose 0.3 mg/kg. In short, it runs like this:
as §1

Data set [10] deals with Mus musculus. As to the kind of experiment: Antagonist activity at kappa opioid receptor in po dosed C57BL/6J mouse assessed as inhibition of icv dosed U50,488-induced antinociception effect incubated for 3 hrs prior to testing by warm water tail withdrawal assay. The format is functional, organism-based. The method, boiled down: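 Male C57BL/6J mice (20-25 g) given test agent orally in 1:1:8 ethanol/Tween 80/saline; 3 h later U50,488 given ip (10 mg/kg, in saline) or icv (30 nmol), with tail-withdrawal testing in 55 °C water 40 or 20 min afterwards, respectively. 15 s cut-off; % antinociception calculated from baseline latency. 8 mice/group; one-way ANOVA with Tukey HSD.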

The test system of data set [11] is Mus musculus. Put plainly: Antinociceptive activity in C57BL/6J mouse at 60 mg/kg, po after 140 mins by warm water tail withdrawal assay. The data set is classed as functional, organism-based. Details: dose 60 mg/kg. The method, boiled down: as §1

SMILES strings stand for the structures. Calls of active or inactive are those of the source. Where a SMILES comes first, the peptide text is derived from it. [ ]: non-standard residue; d: D form.

Usually ED50 stands for the dose at which the effect has come halfway, by size or by number of responders. A lower ED50 goes with an effect at a small dose. As to `O=C1N[C@@H](Cc2ccccc2)C(=O)N2CCC[C@@H]2C(=O)N[C@@H](Cc2ccccc2)C(=O)N[C@H]1Cc1c[nH]c2ccccc12` (cyclo(FWF[dP])), the result with Mus musculus [1], in the data set on Mus musculus [6] and in the data set with Mus musculus [9] was inactive. The same molecule returned a 50% effective dose (ED50) with Mus musculus [2] of 3.49 mg/kg. The outcome in the data set on Mus musculus [3], with Mus musculus [5], in the data set on Mus musculus [8] and in the data set with Mus musculus [11] was Active. Moreover, the Activity result in the data set with Mus musculus [4] is “Non-toxic”. Besides, the inhibition result in the data set on Mus musculus [7] and in the data set on Mus musculus [10] was “Dose-dependent effect” throughout.
